Measurements published in ChEMBL document CHEMBL5329165, “Design, synthesis and biological evaluation of phenanthridine amide and 1,2,3-triazole analogues against Mycobacterium tuberculosis” (RSC Med Chem, 2023).
Values after ≈ are worked out from the molar mass of the structure shown.

Assays:
[1] = tested on: Mycobacterium tuberculosis; assay: Antimycobacterial activity against replicating Mycobacterium tuberculosis H37Rv ATCC 27294 incubated for 7 days by microplate alamar blue assay; format: functional; details: H37Rv ATCC 27294, 168 h, time 7 day
Method in brief: (§1)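 H37Rv (ATCC 27294) in 7H12 broth (7H9 with casitone, BSA, catalase, palmitic acid). Compounds from DMSO in twofold serial dilution; final inoculum 3 to 5 X10⁵ cells/mL; 7 days at 37°C. Resazurin plus Tween 80 added, 18–24 h more at 37°C. Fluorescence read at 530 nm excitation/590 nm emission. MIC is the lowest concentration giving 90% fluorescence reduction versus untreated bacteria.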

[2] = tested on: Mycobacterium tuberculosis; assay: Antimycobacterial activity against non-replicating Mycobacterium tuberculosis H37Rv ATCC 27294 incubated for 10 days under anaerobic condition followed by treatment under aerobic condition and measured on day 11 by luminescence based low oxygen recovery assay; format: functional; details: H37Rv ATCC 27294, 264 h, time 11 day
Method in brief: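 Low-oxygen recovery assay with H37Rv carrying autoluminescent LuxABCDE plasmid, adapted to low oxygen. Cells in 7H12 broth, sonicated 15 s, inoculum 5 x 10⁵ to 2 x 10⁶ CFU/mL, with twofold compound dilutions. Anaerobic (<0.16% O₂; 10% H₂, 5% CO₂, N₂) at 37°C for 10 days, then 28 h aerobic recovery (5% CO₂ air). Luminescence read day 11; MIC at 90% signal reduction versus untreated controls.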

[3] = Cytotoxicity against human HepG2 cells assessed as reduction in cell viability by alamar blue assay; format: toxicity, cell-based
Method in brief: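 HepG2 cells grown in Glutamax DMEM with 10% (v/v) FBS and antibiotics, seeded in 96-well plates at 37°C, 5% CO₂. Viability measured by Alamar Blue staining per manufacturer's protocol; CC₅₀ derived.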

[4] = tested on: Mycobacterium tuberculosis; assay: Antimycobacterial activity against Mycobacterium tuberculosis H37Ra by microplate alamar blue assay; format: functional
[5] = tested on: Mycobacterium tuberculosis; assay: Antibacterial activity against Mycobacterium tuberculosis H37Rv ATCC 27294 by microplate alamar blue assay; format: functional; method in brief: as §1
[6] = tested on: Mycobacterium tuberculosis; assay: Antibacterial activity against Mycobacterium tuberculosis H37Rv; format: functional; method in brief: as §1
[7] = tested on: Mycobacterium tuberculosis; assay: Antibacterial activity against Mycobacterium tuberculosis H37Rv incubated for 7 days by alamar blue reagent based fluorescence plate reader analysis; format: functional; details: 168 h, time 7 day; method in brief: as §1

Row | Structure (SMILES) | MIC [1] [µM] | MIC [2] [µM] | CC50 [3] [µM] | other results
1 | Nc1ccc(C(=O)Nc2nc3ccccc3c3ccccc23)cc1 | 78.3 (≈ 24.5 µg/mL) | 85.8 (≈ 26.9 µg/mL) | 32.1 | –
2 | O=C(/C=C/c1ccccc1)Nc1nc2ccccc2c2ccccc12 | > 308 | > 308 | – | –
3 | O=C(Nc1nc2ccccc2c2ccccc12)c1cnccn1 | > 333 | > 333 | 53 | –
4 | O=C(Nc1ccc(Cl)cn1)c1cccc(C(F)(F)F)c1 | – | – | – | MIC [4]: 109 µM (≈ 32.7 µg/mL)
5 | O=C(Cc1ccccc1)Nc1nc2ccccc2c2ccccc12 | 294 (≈ 91.8 µg/mL) | 267 (≈ 83.5 µg/mL) | > 50 | –
6 | Cc1nc2c3ccccc3c3ccccc3n2c1C(=O)NCc1cn(-c2ccc(Cl)c(Cl)c2[N+](=O)[O-])nn1 | > 183 | > 183 | – | –
7 | O=C(NCc1ccc(N2CCC(Cl)CC2)cc1)c1cc([N+](=O)[O-])cc([N+](=O)[O-])c1 | – | – | – | MIC [5]: 0.038 µM (≈ 0.0159 µg/mL)
8 | CCCCCC(=O)Nc1nc2ccccc2c2ccccc12 | > 342 | 79.8 (≈ 23.3 µg/mL) | 79.5 | –
9 | O=C(Nc1nc2ccccc2c2ccccc12)c1cccc(Cl)c1 | > 300 | > 300 | – | –
10 | CCc1nc2ccc(C)cn2c1C(=O)NCCOc1ccc(N2CCC(=NOC)CC2)cc1 | – | – | – | MIC [5]: < 0.035 µM
11 | CCCCCCCC(=O)Nc1nc2ccccc2c2ccccc12 | > 312 | 300 (≈ 96.2 µg/mL) | > 50 | –
12 | O=C(CCCc1c[nH]c2ccccc12)Nc1nc2ccccc2c2ccccc12 | 70.6 (≈ 26.8 µg/mL) | 218 (≈ 82.8 µg/mL) | 30 | –
13 | COc1nc2ccc(Br)cc2cc1[C@@H](c1ccccc1)[C@@](O)(CCN(C)C)c1cccc2ccccc12 [BEDAQUILINE] | 0.054 (≈ 0.03 µg/mL) | 0.216 (≈ 0.12 µg/mL) | – | –
14 | NNC(=O)c1ccncc1 [ISONIAZID] | 2.62 (≈ 0.36 µg/mL) | 560 (≈ 76.8 µg/mL) | – | –
15 | C#CCCC(=O)Nc1nc2ccccc2c2ccccc12 | > 365 | > 365 | 22.6 | –
16 | Cc1cc(C)cc(-n2cc(CNC(=O)c3c(C)nc4c5ccccc5c5ccccc5n34)nn2)c1 | > 217 | 208 (≈ 95.9 µg/mL) | 90.7 | –
17 | O=C(Cc1c[nH]c2ccccc12)Nc1nc2ccccc2c2ccccc12 | 125 (≈ 44.1 µg/mL) | 69 (≈ 24.2 µg/mL) | 32.1 | –

Row | Structure (SMILES) | MIC [1] [µM] | MIC [2] [µM] | CC50 [3] [µM] | other results
18 | Cc1nc2c3ccccc3c3ccccc3n2c1C(=O)NCc1cn(-c2ccccc2Cl)nn1 | > 214 | > 214 | – | –
19 | C#CCNC(=O)c1c(C)nc2c3ccccc3c3ccccc3n12 | > 319 | > 319 | – | –
20 | Nc1cccc(C(=O)Nc2nc3ccccc3c3ccccc23)c1 | 150 (≈ 46.9 µg/mL) | 151 (≈ 47.2 µg/mL) | 56.9 | –
21 | COc1ccc(-n2cc(CNC(=O)c3c(C)nc4c5ccccc5c5ccccc5n34)nn2)c([N+](=O)[O-])c1 | 94 (≈ 47.7 µg/mL) | 106 (≈ 53.6 µg/mL) | – | –
22 | N#Cc1ccc(Cn2cc(CNC(=O)c3cn4ccccc4n3)nn2)cc1 | – | – | – | MIC [6]: 1560 µM (≈ 558 µg/mL)
23 | Nc1nc2ccccc2c2ccccc12 | 61.3 (≈ 11.9 µg/mL) | 62.1 (≈ 12.1 µg/mL) | 30.5 | –
24 | CCc1ccc(-n2cc(CNC(=O)c3c(C)nc4c5ccccc5c5ccccc5n34)nn2)cc1 | > 217 | > 217 | – | –
25 | Cc1nc2c3ccccc3c3ccccc3n2c1C(=O)NCc1cn(-c2cccc([N+](=O)[O-])c2)nn1 | 84.3 (≈ 40.2 µg/mL) | 87.4 (≈ 41.7 µg/mL) | 71.9 | –
26 | O=C(Nc1nc2ccccc2c2ccccc12)c1ccccc1I | > 236 | > 236 | – | –
27 | CO[C@H]1/C=C/O[C@@]2(C)Oc3c(C)c(O)c4c(O)c(c(/C=N/N5CCN(C)CC5)c(O)c4c3C2=O)NC(=O)/C(C)=C\C=C\[C@H](C)[C@H](O)[C@@H](C)[C@@H](O)[C@@H](C)[C@H](OC(C)=O)[C@@H]1C [RIFAMPIN] | 0.073 (≈ 0.0601 µg/mL) | 0.145 (≈ 0.119 µg/mL) | – | –
28 | Cc1nc2c3ccccc3c3ccccc3n2c1C(=O)NCc1cn(-c2ccc([N+](=O)[O-])cc2Br)nn1 | 180 (≈ 100 µg/mL) | 180 (≈ 100 µg/mL) | – | –
29 | O=C(Cc1ccc(Br)cc1)Nc1nc2ccccc2c2ccccc12 | > 256 | > 256 | > 50 | –
30 | Cc1nc2c3ccccc3c3ccccc3n2c1C(=O)NCc1cn(-c2cccc(C(F)(F)F)c2)nn1 | 184 (≈ 92 µg/mL) | 89.5 (≈ 44.8 µg/mL) | 82.3 | –
31 | Cc1ccc2nc(C)c(C(=O)NCCCC3CCCCC3)n2c1 | – | – | – | MIC [7]: 0.1 µM (≈ 0.0313 µg/mL)
32 | Cc1nc2c3ccccc3c3ccccc3n2c1C(=O)NCc1cn(-c2ccc(C(F)(F)F)cc2)nn1 | > 200 | 93 (≈ 46.5 µg/mL) | 84.4 | –
33 | Cc1ccc(-n2cc(CNC(=O)c3c(C)nc4c5ccccc5c5ccccc5n34)nn2)cc1C | 41.5 (≈ 19.1 µg/mL) | 78.8 (≈ 36.3 µg/mL) | – | –
